According to article PMC5749269 (ACS biomaterials science & engineering, 2017):
Where no end group is shown, it is not given here.

Experiments:
Zeta potential analysis = assay type: physicochemical; details: 100 μM in water, n = 3
Summary of the method: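 Micelles made by methanol thin-film evaporation, overnight vacuum drying and 30 min hydration at 80 °C, then cooled to room temperature. Zeta potential measured on 100 μM micelles dissolved in water, n = 3.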

[1] = test system: CCR2 gene expression in 22Rv1 prostate cancer cells; experiment: CCR2 expression by qRT-PCR; assay type: cell-based; details: 22Rv1 cells, 5 μM (noncytotoxic), vs PBS, n = 3
Summary of the method: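 22Rv1 cells kept in RPMI-1640 with 10% FBS and 1% penicillin-streptomycin at 37 °C, 5% CO2, treated with test compound at 5 μM or PBS. cDNA made with an RT2 first-strand kit and amplified with RT2 SYBR Green qPCR master mix. Relative expression vs Actb or GAPDH housekeeping gene by the 2ΔΔCq method. n = 3, mean ± SEM.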

[2] = test system: 22Rv1 prostate cancer cells; assay type: cell-based; details: 72 h
[3] = test system: WEHI 274.1 murine monocytes; experiment: Chemotaxis assay; assay type: cell-based; details: 1000 μM, 4 h, transwell 8 μm pores, Pico Green, n = 5, mean ± SEM
[4] = test system: PC3 prostate cancer cells; experiment: In vitro cytotoxicity; assay type: cell-based; details: 72 h
[5] = test system: WEHI 274.1 murine monocytes; experiment: In vitro cell viability; details: MTS assay, varying concentrations, 24 and 72 h, n = 6

CYNSLVFRIRNSTQRKYRASISTK-OH [scrambled peptide]
zeta potential (Zeta potential analysis): 7.2 ± 3.4 mV | downregulation of CCR2 gene expression [1]: unappreciable CCR2 changes | IC50 [2]: 76.1 ± 15.8 µM | migrated monocytes (DNA quantification) [3]: 13.9 ± 2.8 ng DNA/mL | IC50 [4]: > 100 µM | cell viability of monocytes [5]: no decrease in cell viability
